PPC-1+TRAIL kill = compounds killing PPC-1 cancer cells with TRAIL present (potentiator screen, no TRAIL-free arm); PPC-1 cells + TRAIL, ATPLite viability luminescence; cell killing (% activity), % at 4 µM or 5 µM; 220,000 compounds, 0.41% hits;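 active = cell killing above 50% in the first pass at 4 µM, then a duplicate retest at 5 µM averaging 50% or more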
TRAIL sens C8 = sensitizes caspase-8 expressing cells to TRAIL; NB7+C8 cells + TRAIL, ATPlite viability luminescence; inhibition (viability loss, TRAIL sensitization), % at 10 µM; 360,000 compounds, 1% hits; AID 624354;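 active = compounds causing at least 50% loss of cell viability in the single-dose screen, relative to plate controls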
FLuc inhib CS = Photinus pyralis luciferase inhibition counter-screen; P08659; ATPLite firefly luciferase biochemical luminescence, 10 min; inhibition, % at 10 µM; 200,000 compounds, 1.5% hits; AID 1006;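 active = inhibition above about 50% when tested at 10 µM, limit read from the data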
Target sequence (P08659 whole entry, looked up): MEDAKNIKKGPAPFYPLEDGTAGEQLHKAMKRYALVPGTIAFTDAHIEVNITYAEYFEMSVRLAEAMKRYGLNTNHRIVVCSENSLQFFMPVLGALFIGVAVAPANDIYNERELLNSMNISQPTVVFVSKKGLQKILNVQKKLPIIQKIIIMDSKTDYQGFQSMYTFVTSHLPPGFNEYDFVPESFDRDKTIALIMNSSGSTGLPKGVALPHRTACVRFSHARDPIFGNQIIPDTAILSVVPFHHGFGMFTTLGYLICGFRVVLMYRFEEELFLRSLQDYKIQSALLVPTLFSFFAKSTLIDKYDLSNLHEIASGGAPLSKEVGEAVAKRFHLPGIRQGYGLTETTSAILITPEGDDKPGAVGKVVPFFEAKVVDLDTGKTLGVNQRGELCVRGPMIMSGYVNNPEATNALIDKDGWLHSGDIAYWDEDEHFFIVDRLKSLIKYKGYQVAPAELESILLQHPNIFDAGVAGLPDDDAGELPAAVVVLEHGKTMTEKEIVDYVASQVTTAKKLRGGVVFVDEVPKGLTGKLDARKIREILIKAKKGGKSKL
FLuc stim CS = affects firefly luciferase, flagging false hits in luciferase stimulation screens | 200,000 tested, under 10 active | activation factor at 10 µM | ATPlite luciferase biochemical, luminescence, 10 min; 0 = ATP-free wells, 1 = DMSO control | P08659;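 active = luciferase activation factor, scaled between plate controls, of at least 2 with compound at 10 µM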
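System: cell-free luciferase reagent; medium: PBS as buffer for the ATP substrate; doses: test compounds dosed from 2 mM stocks in 100% DMSO; incubation: 10 min, room temperature; measured by: luminescence from luciferase reaction; read-out: luciferase activation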
Large screens that a line does not name were inactive. In the library only some 1.6% were active in any assay of this set; here they are far more common.

CC1CN(Cc2ccccc2)c2ccccc2NC1=S (configuration not stated)	PPC-1+TRAIL kill 52
COc1ccc(CN2CCC(=O)N(CCO)CC2)cc1OC	none (no result: PPC-1+TRAIL kill, FLuc inhib CS, FLuc stim CS)
CCOC(=O)c1nc(NNC(C)=O)sc1C	none
CC(NC(=O)c1sc2ccccc2c1Cl)C1CCCO1 (configuration not stated)	FLuc inhib CS 63
O=C(COC(=O)CNC(=O)c1ccccc1F)NCCNC(=O)COC(=O)CNC(=O)c1ccccc1F	none (no result: PPC-1+TRAIL kill, FLuc inhib CS, FLuc stim CS)
O=C(NCCc1ccccc1F)C1CC(=O)N(c2ccccc2)C1 (configuration not stated)	none (no result: PPC-1+TRAIL kill, FLuc inhib CS, FLuc stim CS)
COc1ccc2nc(C)cc(N/N=C/c3ccc(F)cc3)c2c1	TRAIL sens C8 93 (no result: PPC-1+TRAIL kill, FLuc inhib CS, FLuc stim CS)
O=C(Nc1nc2ccccc2[nH]1)c1ccccc1OC(F)F	TRAIL sens C8 68.8 (no result: PPC-1+TRAIL kill, FLuc inhib CS, FLuc stim CS)
CCOc1ccc2oc(C(=O)N3CCN(Cc4ccccc4)CC3)c(C)c2c1	none (no result: PPC-1+TRAIL kill, FLuc inhib CS, FLuc stim CS)
O=C(c1ccc(F)cc1)c1cnc(Nc2ccccc2)s1	TRAIL sens C8 61, FLuc inhib CS 62
Cc1ccnc(NC(=O)c2ccc(Br)s2)c1	TRAIL sens C8 55 (no result: PPC-1+TRAIL kill, FLuc inhib CS, FLuc stim CS)
CCn1c(-c2cc(-c3cc(C)ccc3C)nc3ccccc23)n[nH]c1=S	none
N#CCCCC#Cc1ccc2c(c1)COc1c3ccccc3nn1-2	TRAIL sens C8 77 (no result: PPC-1+TRAIL kill, FLuc inhib CS, FLuc stim CS)
Brc1c(-c2ccccc2)nc2n1Cc1ccccc1-2	none (no result: FLuc inhib CS, FLuc stim CS)
O=C(COc1ccccc1[N+](=O)[O-])Nc1ccc2c(c1)OCO2	FLuc inhib CS 58
CCN(CC)c1ccc2c(c1)oc(=O)c1c(Cl)cc(=O)oc12	TRAIL sens C8 70
O=C(CSc1ncccc1-c1nc2ccccc2[nH]1)NC1CC1	none
Cc1ccc(C(=O)Nc2ccc(O)cc2C(=O)O)cc1	FLuc inhib CS 58.9
Cc1cc(=O)[nH]c(SCC(=O)Nc2ccc(N3CCCCC3)cc2)n1	none (no result: PPC-1+TRAIL kill, FLuc inhib CS, FLuc stim CS)
COc1ccc(CC(=O)Nc2cccc(-c3nnc(-c4ccc(C)cc4)o3)c2)cc1OC	TRAIL sens C8 90.1
O=S(=O)(c1ccccc1)c1nnn2c1nc(NC1CCN(Cc3ccccc3)CC1)c1ccccc12	TRAIL sens C8 76 (no result: PPC-1+TRAIL kill, FLuc inhib CS, FLuc stim CS)
O=C(NC(=S)Nc1ncccn1)c1ccc(Cl)cc1Cl	FLuc inhib CS 64
COCCN(CC(=O)Nc1cc(Cl)ccc1-n1cncn1)Cc1nc2ccccc2c(=O)[nH]1	none (no result: PPC-1+TRAIL kill, FLuc inhib CS, FLuc stim CS)
CCc1ccc2nc(N(CCCN(C)C)C(=O)c3ccc(S(=O)(=O)N4CCc5ccccc5C4)cc3)sc2c1	TRAIL sens C8 79.5 (no result: PPC-1+TRAIL kill, FLuc inhib CS, FLuc stim CS)
COc1cc2c3nnc(-c4ccc(F)cc4)c-3cn(Cc3cccc(C)c3)c2cc1OC	TRAIL sens C8 59
CCOC(=O)[C@H]1[C@H]2COc3ccc(OC)cc3[C@@H]2N2C(=O)CN(C)C(=O)[C@@]12C	none (no result: PPC-1+TRAIL kill, FLuc inhib CS, FLuc stim CS)
CCOC(=O)c1c(NC(=O)C2C3C=CC(C3)C2(C)C(=O)O)sc2c1CCCC2 (configuration not stated)	none
CCCc1oc(C(=O)O)cc1CN	none
CC(C)(C)C1CCc2sc(C(=O)NNC(=O)CCl)cc2C1 (configuration not stated)	TRAIL sens C8 88, FLuc inhib CS 57
CCN(CC)c1ccc(/C=C/c2nc3ccccc3s2)cc1	FLuc inhib CS 64 (no result: TRAIL sens C8)
COc1ccc(-c2cn3cc(C)ccc3n2)cc1Br	PPC-1+TRAIL kill 87, TRAIL sens C8 75, FLuc inhib CS 94
O=[N+]([O-])c1ccc(C2=NN(c3ccccc3)C(c3ccco3)C2)cc1 (configuration not stated)	none (no result: FLuc inhib CS, FLuc stim CS)
CCOC(=O)COc1ccc2c(C#N)c3ccccn3c2c1	none
CCc1nc2c(OCc3ccccc3OC)cccn2c1N(C)C(=O)C(C)C	none (no result: PPC-1+TRAIL kill, FLuc inhib CS, FLuc stim CS)
CS(=O)(=O)Nc1ccccc1C(=O)Nc1ccc2c(c1)OCCO2	none
CCN(CC)c1ccc(/C=C2\C(=O)c3ccc(C(=O)O)cc3C2=O)cc1	FLuc inhib CS 92
COc1ccc2nc3cc(Cl)ccc3c(Nc3cc(CN4CCCC4)c(O)c(CN4CCCC4)c3)c2n1	TRAIL sens C8 79 (no result: PPC-1+TRAIL kill, FLuc inhib CS, FLuc stim CS)
CCOC(=O)c1ccccc1NC(=O)/C=C/C(=O)O	none
O=C(Nc1cccnc1)c1sc2cccc(F)c2c1Cl	none
Nc1ccccc1C(=O)NN=Cc1cccnc1	TRAIL sens C8 60 (no result: PPC-1+TRAIL kill, FLuc inhib CS, FLuc stim CS)
O=C1N=C(N2CCN(c3ccccc3)CC2)S/C1=C\c1ccco1	FLuc inhib CS 60.6
CC(NC(=O)Nc1nnc(C(F)(F)F)s1)(C(F)(F)F)C(F)(F)F	TRAIL sens C8 51
Cc1ccc(C(=O)Nc2ncc(Cc3ccc(F)cc3)s2)o1	FLuc inhib CS 62.0
COc1ccccc1N(CC(O)Cn1ccnc1C)S(=O)(=O)c1ccccc1 (configuration not stated)	none
CC(=O)Nc1ccc(S(=O)(=O)Nc2cc(Cl)ccc2N2CCOCC2)cc1	none (no result: PPC-1+TRAIL kill, FLuc inhib CS, FLuc stim CS)
CCn1c2ccccc2c2cc(NC(=O)CN(C)CC(=O)Nc3ccc(N4CCOCC4)cc3)ccc21	none
